According to article PMC6818095 (Journal of medicinal chemistry, 2014):

Columns and labels:
σ2 receptor = molecular target: T1, σ2 receptor (Rattus norvegicus, UniProt Q5U3Y7); type: binding; details: for increase of selectivity for σ2 compared to 26 / increase of σ2 binding affinity compared to 26: relative to nonsubstituted 1H-[1,2,3]triazole carboxamide analogue 26; for lower binding affinity for σ2 receptor than corresponding methoxy-substituted congeners: 39e and 39f versus 39b and 39c
T1 sequence (Q5U3Y7 1-176): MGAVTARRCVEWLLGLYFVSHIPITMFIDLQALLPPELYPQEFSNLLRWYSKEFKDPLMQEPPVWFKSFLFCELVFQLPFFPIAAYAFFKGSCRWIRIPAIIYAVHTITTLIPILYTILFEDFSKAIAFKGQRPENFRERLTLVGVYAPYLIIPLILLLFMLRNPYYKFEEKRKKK

[1] = system: EMT-6 murine breast cancer cells; assay: functional assay: cell viability; type: cell-based; details: for cytotoxicity (in words): EMT-6 cells, cell viability assay
How it was run: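 EMT-6 murine breast cancer cells grown in DMEM with 10% FBS and penicillin/streptomycin at 37 °C, 5% CO2; seeded 5 × 10^3 cells/well 24 h before dosing. Test compound in DMSO serially diluted in medium (final DMSO ≤1.0%), 24 or 48 h exposure. MTS reagent 1–2 h at 37 °C, A490. Viability relative to untreated cells; EC50 from dose–response curves; triplicate, mean ± SEM of three experiments.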

SMILES	increase of selectivity for σ2 compared to 26 (σ2 receptor) [fold]	increase of σ2 binding affinity compared to 26 (σ2 receptor) [fold]	other results
COc1cc2c(cc1OC)CN(CCCCNC(=O)c1cn(-c3ccccc3OC)nn1)CC2 [24d, N-(4-(6,7-Dimethoxy-3,4-dihydro-1H-isoquinolin-2-yl)butyl)-1-(2-methoxyphenyl)-1H-1,2,3-triazole-4-carboxamide]	817	682	–
COc1cccc(-n2cc(C(=O)NCCCCN3CCc4cc(OC)c(OC)cc4C3)nn2)c1 [24e, N-(4-(6,7-Dimethoxy-3,4-dihydro-1H-isoquinolin-2-yl)butyl)-1-(3-methoxyphenyl)-1H-1,2,3-triazole-4-carboxamide]	629	341	–
COc1ccc(-n2cc(C(=O)NCCCCN3CCc4cc(OC)c(OC)cc4C3)nn2)cc1 [24f, N-(4-(6,7-Dimethoxy-3,4-dihydro-1H-isoquinolin-2-yl)butyl)-1-(4-methoxyphenyl)-1H-1,2,3-triazole-4-carboxamide]	–	186	cytotoxicity (in words) [1]: did not induce cytotoxicity; agonist/antagonist classification at the σ2 receptor ([1]; based on cytotoxicity in EMT-6 cells relative to siramesine): antagonist
COc1ccccc1Cn1cc(C(=O)NCCCCN2CCc3cc(OC)c(OC)cc3C2)nn1 [39a, N-(4-(6,7-Dimethoxy-3,4-dihydro-1H-isoquinolin-2-yl)butyl)-1-(2-methoxybenzyl)-1H-1,2,3-triazole-4-carboxamide]	198	105	–
COc1cccc(Cn2cc(C(=O)NCCCCN3CCc4cc(OC)c(OC)cc4C3)nn2)c1 [39b, N-(4-(6,7-Dimethoxy-3,4-dihydro-1H-isoquinolin-2-yl)butyl)-1-(3-methoxybenzyl)-1H-1,2,3-triazole-4-carboxamide]	110	96	–
COc1ccc(Cn2cc(C(=O)NCCCCN3CCc4cc(OC)c(OC)cc4C3)nn2)cc1 [39c, N-(4-(6,7-Dimethoxy-3,4-dihydro-1H-isoquinolin-2-yl)butyl)-1-(4-methoxybenzyl)-1H-1,2,3-triazole-4-carboxamide]	63	205	–
COc1cc2c(cc1OC)CN(CCCCNC(=O)c1cn(Cc3ccccc3)nn1)CC2 [39d, 1-Benzyl-N-(4-(6,7-dimethoxy-3,4-dihydro-1H-isoquinolin-2-yl)-butyl)-1H-1,2,3-triazole-4-carboxamide]	34	82	–
COc1cc2c(cc1OC)CN(CCCCNC(=O)c1cn(Cc3cccc(O)c3)nn1)CC2 [39e, N-(4-(6,7-Dimethoxy-3,4-dihydro-1H-isoquinolin-2-yl)butyl)-1-(3-hydroxybenzyl)-1H-1,2,3-triazole-4-carboxamide]	–	–	lower binding affinity for σ2 receptor than corresponding methoxy-substituted congeners (σ2 receptor): 2 fold
COc1cc2c(cc1OC)CN(CCCCNC(=O)c1cn(Cc3ccc(O)cc3)nn1)CC2 [39f, N-(4-(6,7-Dimethoxy-3,4-dihydro-1H-isoquinolin-2-yl)butyl)-1-(4-hydroxybenzyl)-1H-1,2,3-triazole-4-carboxamide]	–	–	lower binding affinity for σ2 receptor than corresponding methoxy-substituted congeners (σ2 receptor): 2 fold
COc1cccc(Cn2cc(C(=O)NCCN3CCc4cc(OC)c(OC)cc4C3)nn2)c1 [40e, N-(2-(6,7-Dimethoxy-3,4-dihydro-1H-isoquinolin-2-yl)ethyl)-1-(3-methoxybenthyl)-1H-1,2,3-triazole-4-carboxamide]	–	–	σ2 binding affinity lower than the 4-carbon spacer congeners (σ2 receptor; 2-carbon spacer 40a–40f versus 24d–24f and 39a–39c): 20 fold
COc1cc2c(cc1OC)CN(CCCCNC(=O)c1cc(-n3cc(CN(C)C)nn3)ccc1OCCF)CC2 [compound 65, N-(4-(6,7-Dimethoxy-3,4-dihydroisoquinolin-2(1H)-yl)butyl)-5-(4-((dimethylamino)methyl)-1H-1,2,3-triazol-1-yl)-2-(2-fluoroethoxy)benzamide]	–	–	σ2 binding affinity lower than lead compound 8 (σ2 receptor; 65 versus lead compound 8): 14 fold; σ2 binding affinity lower than lead compound 9 (σ2 receptor; 65 versus lead compound 9): 89 fold
Fc1ccc(-n2cc(CCCCN3CCC4(CC3)OCc3ccccc34)c3ccccc32)cc1 [siramesine, reference compound]	–	–	cytotoxicity (in words) [1]: potent cytotoxicity
